This is an account of results in ChEMBL document CHEMBL1132700, “Design, synthesis, structure-activity relationships, and biological characterization of novel arylalkoxyphenylalkylamine sigma ligands as potential antipsychotic drugs” (J Med Chem, 1999).

Assay [1] addresses Sigma non-opioid intracellular receptor 1 (Rattus norvegicus, UniProt Q9R0C9). Briefly: Inhibitory concentration against radioligand [3H]3-PPP binding to Sigma opioid receptor type 1 in rat brain membrane. Type of assay: cell membranes. The method, boiled down:
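Rat whole-brain membranes from male Wistar rats (200–250 g), homogenized in 50 mM Tris/HCl pH 7.7, washed by repeated 50000g spins. Incubated with 2 nM [3H]-(+)-3-PPP and at least five concentrations of unlabeled drug. Filtered on polyethylenimine-soaked glass-fiber filters and counted by scintillation. IC50 from nonlinear curve fitting of competition data, duplicate determinations.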

Assay [2] has as its target D(2) dopamine receptor (Rattus norvegicus, UniProt P61169). Briefly: Inhibitory concentration against radioligand [3H](-)-sulpiride binding to Dopamine receptor D2 in rat. The method, boiled down: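 Striatal membranes from male Wistar rats (200–250 g), homogenized in 50 mM Tris/HCl pH 7.7, washed by repeated 50000g spins. Filtration on PEI-soaked glass-fiber filters, then scintillation counting. IC50 by nonlinear curve fitting, duplicate determinations.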

The species entered for assay [3] is Mus musculus. Briefly: Effective dose against (+)-SKF-10047-induced stereotyped behavior in mice was determined. Type of assay: functional. The procedure, abridged:
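Male ICR mice (25–30 g, 10 per group) acclimatized at least 1 h. Test drug given orally 30 min before (+)-SKF10,047 30 mg/kg ip. Stereotypy scored on a 0–5 scale from 10 min post-injection, every 5 min for 40 min. Vehicle plus three doses were tested. Total score expressed as percent of control, and ED25 derived.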

pIC50: −log10 of the molar value.

Sigma non-opioid intracellular receptor 1, sequence (Q9R0C9 whole entry): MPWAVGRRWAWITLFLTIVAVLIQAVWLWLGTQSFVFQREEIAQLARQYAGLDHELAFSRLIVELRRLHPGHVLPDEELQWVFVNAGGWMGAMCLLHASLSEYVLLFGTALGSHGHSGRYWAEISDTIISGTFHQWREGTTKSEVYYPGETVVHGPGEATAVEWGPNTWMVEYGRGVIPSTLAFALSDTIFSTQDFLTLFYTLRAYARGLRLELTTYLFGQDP
D(2) dopamine receptor, sequence (P61169 whole entry): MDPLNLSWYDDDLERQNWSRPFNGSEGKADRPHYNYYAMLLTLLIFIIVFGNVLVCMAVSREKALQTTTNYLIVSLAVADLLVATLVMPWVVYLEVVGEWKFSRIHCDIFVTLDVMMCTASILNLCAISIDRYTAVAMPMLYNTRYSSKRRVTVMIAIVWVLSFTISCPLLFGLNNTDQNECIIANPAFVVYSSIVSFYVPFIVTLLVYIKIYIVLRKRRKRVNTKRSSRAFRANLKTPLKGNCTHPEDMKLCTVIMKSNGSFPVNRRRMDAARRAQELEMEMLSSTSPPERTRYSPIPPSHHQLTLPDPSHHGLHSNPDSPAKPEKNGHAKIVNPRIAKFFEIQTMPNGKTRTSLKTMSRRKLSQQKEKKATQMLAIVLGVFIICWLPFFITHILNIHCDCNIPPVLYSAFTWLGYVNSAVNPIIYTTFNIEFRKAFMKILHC

As for `Cc1cccc(N2CCN(CCCc3cc(Cl)ccc3OCCc3ccccc3)CC2)n1`, the pIC50 (in general, −log10 of the IC50, conventionally taken in molar units) in assay [1] was 6.38; in assay [2], 6.53. In the case of `CCCN(CCC)CCc1ccc(OC)c(OCCCc2ccccc2)c1`, the pIC50 in assay [2] was below 6.00.

Consider `CCCN(CCC)CCc1cc(Br)ccc1OCCCc1ccccc1`, for which the results for the pIC50 in assay [1] and in assay [2] were 7.36 and 6.16, respectively. For `Clc1ccc(OCCc2ccccc2)c(CCN2CCCC2)c1`, in that order: 7.44 and 7.16. Regarding `Clc1ccc(OCCc2ccccc2)c(CCN2CCOCC2)c1`, the pIC50 was 6.51 in assay [1] and 6.79 in assay [2].

As to `CCCN(CCC)CCc1cccc(OC)c1OCCCc1ccccc1`, the pIC50 in assay [1] was 8.77; in assay [2] it was below 6.00. As for `COc1ccc(CCN2CCCC2)cc1OCCc1ccccc1`, the pIC50 in assay [2] is below 6.00. Take `Clc1ccc(OCCc2ccccc2)c(CCN2CCN(c3ncccn3)CC2)c1`: the negative-log IC50 (pIC50) in assay [1] was below 6.00; in assay [2] it was 6.84. Consider `COc1ccccc1N1CCN(CCCc2cc(Cl)ccc2OCCc2ccccc2)CC1`, for which the pIC50 in assay [1] was 6.50; in assay [2], 7.80. `Clc1ccc(OCCc2ccccc2)c(CCCN2CCN(c3ccccc3)CC2)c1` showed a pIC50 in assay [2] of 6.74.

Consider `CCCN(CCC)CCc1ccc(OCCc2ccccc2)cc1OC`, for which, in assay [2], the negative logarithm of the IC50 (pIC50) is below 6.00. `COc1cccc(CCN2CCCC2)c1OCCc1ccccc1` showed a negative-log IC50 (pIC50) in assay [2] below 6.00. For the compound `Clc1ccc(OCCc2ccccc2)c(CCCN2CCN(c3ncccn3)CC2)c1`, the figures for the pIC50 in assay [1] and in assay [2] were 6.77 and 6.94, respectively.

Regarding `CCCN(CCC)CCc1cccc(F)c1OCCc1ccccc1`, the results for the pIC50 in assay [1] and in assay [2] were 7.66 and below 6.00, respectively. The corresponding values for `Clc1ccc(OCCc2ccccc2)c(CCCN2CCN(c3ccccn3)CC2)c1` are 6.93 and 7.03. The corresponding values for `CCCN(CCC)CCc1cc(Br)cc(Br)c1OCCc1ccccc1` are 6.11 and below 6.00. With `CCCN(CCC)CCc1ccc(OC)c(OCc2ccccc2)c1.O=C(O)C(=O)O`, the pIC50 in assay [1] was 7.55; in assay [2], below 6.00. The corresponding values for `COc1cccc(CCN2CCN(c3ccccn3)CC2)c1OCCc1ccccc1` are below 6.00 and 6.86. As for `CCCN(CCC)CCc1cc(Cl)cc(Cl)c1OCCc1ccccc1`, the negative-log IC50 (pIC50) in assay [1] was 6.55; in assay [2], below 6.00. For `COc1ccc(CCN2CCN(c3ccccn3)CC2)cc1OCCc1ccccc1`, in that order: 6.95 and 6.53. The corresponding values for `CCCN(CCC)CCCCc1cc(Cl)ccc1OCCc1ccccc1` are 7.59 and below 6.00. For `COc1cccc(CCN2CCOCC2)c1OCCc1ccccc1`, in that order: 6.43 and below 6.00. Take `CCCN(CCC)CCc1cc(Cl)ccc1OCc1ccccc1`: the pIC50 is 6.93 in assay [1] and 6.47 in assay [2].

As to `COc1ccc(CCN2CCOCC2)cc1OCCc1ccccc1`, the negative logarithm of the IC50 (pIC50) in assay [1] and in assay [2] was below 6.00 each time. As to `CCCN(CCC)CCc1ccc(OC)c(OCCc2ccc(OC)cc2)c1`, the negative logarithm of the IC50 (pIC50) is 9.00 in assay [1] and below 6.00 in assay [2]. The corresponding values for `CCCN(CCC)CCc1cc(Cl)ccc1OCCCc1ccccc1` are 7.25 and 6.06. As for `CCCN(CCC)CCc1ccc(OC)cc1OCCc1ccccc1`, the negative-log IC50 (pIC50) in assay [2] was below 6.00. In the case of `CCCN(CCC)CCc1ccc(OCCc2ccccc2)c(OC)c1`, the values for the pIC50 in assay [1] and in assay [2] were 7.92 and below 6.00, respectively.

Take `CCCN(CCC)CCc1ccc(OC)c(OCCc2cccc(Cl)c2)c1`: the pIC50 in assay [2] was below 6.00. Regarding `CCCN(CCC)CCc1ccc(OC)c(OCCc2ccc(OC)c(OC)c2)c1`, in assay [1], the pIC50 is 7.17. On to `CCCN(CCC)CCCc1cccc(OC)c1OCCc1ccccc1`, for which the pIC50 in assay [1] was 7.89; in assay [2] it was below 6.00. For `CCCN(CCC)CCc1ccccc1OCCc1ccccc1`, in that order: 7.82 and 6.36.

On to `COc1cccc(CCN2CCN(c3ccccc3)CC2)c1OCCc1ccccc1`, for which the negative logarithm of the IC50 (pIC50) was 6.48 in assay [1] and 7.18 in assay [2]. For `Clc1ccc(OCCc2ccccc2)c(CCN2CCN(c3ccccn3)CC2)c1`, in that order: below 6.00 and 7.29.

Turning to `CCCN(CCC)CCc1ccc(OC)c(OCCc2ccc(F)cc2)c1`, the pIC50 in assay [1] was 9.00; in assay [2], below 6.00. The corresponding values for `CCCN(CCC)CCc1ccc(OCCc2ccccc2)c(O)c1` are 7.60 and below 6.00. `CCCN(CCC)CCc1ccc(Cl)cc1OCCc1ccccc1`: in assay [2], the pIC50 is below 6.00. The same measure, in the same setting: to `CCCN(CCC)CCc1ccc(OC)c(OCCc2cccs2)c1` belongs below 6.00.

As to `CCCN(CCc1ccc(OC)c(OCCc2ccccc2)c1)CCC(C)C`, the negative logarithm of the IC50 (pIC50) was 8.54 in assay [1] and 6.17 in assay [2]. For `CCCCCCN(CCC)CCc1ccc(OC)c(OCCc2ccccc2)c1`, in that order: 8.74 and 6.21. On to `COc1ccccc1N1CCN(CCc2cc(Cl)ccc2OCCc2ccccc2)CC1`, for which the results for the pIC50 in assay [1] and in assay [2] were 6.19 and 7.06, respectively. Regarding `CCCN(CCCO)CCc1ccc(OC)c(OCCc2ccccc2)c1`, the negative-log IC50 (pIC50) in assay [1] is 7.72; in assay [2] it was below 6.00. For the compound `COc1ccc(CCN)cc1OCCc1ccccc1`, the pIC50 in assay [2] was below 6.00. Same read-out and setting: with `CCCN(CCC)CCc1ccc(O)c(OCCc2ccccc2)c1` the figure was below 6.00. On the same count and under the same terms, with `CCCNCCc1ccc(OC)c(OCCc2ccccc2)c1` the figure was below 6.00.

Take `CCCN(CCC)CCc1cc(F)ccc1OCCc1ccccc1`: the pIC50 was 7.89 in assay [1] and below 6.00 in assay [2].

Take `COc1ccc(CCN2CCN(c3ccccc3OC)CC2)cc1OCCc1ccccc1`: the pIC50 in assay [1] is 7.60; in assay [2], 7.96. The corresponding values for `CCCN(CCC)CCc1ccc(OC)c2c1-c1ccccc1CO2` are 6.00 and below 6.00. As to `CCCN(CCC)CCc1ccc(O)c2c1-c1ccccc1CO2`, the pIC50 in assay [1] is 6.25; in assay [2] it was below 6.00. Compound `CN1CCc2cccc3c2[C@H]1Cc1ccc(O)c(O)c1-3` [APOMORPHINE] showed a pIC50 in assay [1] below 6.00. Regarding `OC(CCCN1CCN(c2ncc(F)cn2)CC1)c1ccc(F)cc1` (stereo not drawn) [BMY-14802], the negative logarithm of the IC50 (pIC50) in assay [2] is below 6.00. The same compound had an ED25 in assay [3] of 7.6 mg/kg.
